Measurements taken from article PMC4317571 (Structure (London, England : 1993), 2015).
Each block holds one compound with its values, some of them ahead of it. Where no end group is shown, it is not given here. Me2 = dimethyl on the lysine side-chain amine

How the values were obtained:
[1] = biological target: 53BP1 TTD, wild type (Homo sapiens, UniProt Q12888); assay: NMR binding to 53BP1 TTD; details: 15N-labeled TTD, peptide titrated in
[2] = system: anti-p53K382me2 antibodies; assay: Dot-blot reactivity of anti-p53K382me2 antibody toward p53 peptides; assay type: binding, rabbit; details: relative to p53K381acK382me2 peptide, residues 377–386
[3] = system: GST 53BP1-TTD; assay: Biotinylated p53 peptide microarray binding of GST-tagged 53BP1 TTD; details: biotinylated p53 peptides; four replicate array binding experiments
Outline: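 Biotinylated p53 C-terminal peptides (residues 366–390) printed on streptavidin-coated glass slides, then probed with GST-tagged 53BP1 TTD. Binding is shown as normalized mean intensity on a 0 (undetectable) to 1 (strong) scale from four replicate array experiments. Agreement between duplicate arrays was assessed by linear regression correlation.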

[4] = system: p53K382me2 in U2OS cells; assay: Immunoblot of immunoprecipitated p53: anti-p53K382me2 reactivity; assay type: cell-based, human
Outline: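 Sub-confluent U2OS cells were grown in DMEM with 10% FBS and left untreated or given doxorubicin for 4 h. TSA (400 nM) was given for 1 h, in combined treatment added 3 h after doxorubicin. Cells were lysed in Tris pH 7.4/NaCl/Triton buffer with inhibitors. p53 was pulled down from 1 mg protein on DO-1 agarose overnight at 4 °C and eluted non-reducing at 70 °C. Blots were probed overnight at 4 °C with anti-K382me2 and a light-chain-specific secondary.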

[5] = system: p300/CBP at p53 target regions; assay: p300 ChIP-seq enrichment at p53 target regions; assay type: cell-based; details: meta-analysis of public ChIP-seq data, mouse ES cells

Sequence of 53BP1 TTD, wild type (Q12888 1484-1603 limits assumed): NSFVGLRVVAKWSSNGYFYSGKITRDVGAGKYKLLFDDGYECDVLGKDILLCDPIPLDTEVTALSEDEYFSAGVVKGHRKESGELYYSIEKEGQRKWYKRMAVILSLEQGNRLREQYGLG

Compound: p53K382me2: p53 peptide dimethylated at K382 (residues 377–386; biotinylated 366–390 for microarray) (SSHLKSKKGQSTSRHKK(Me2)LMFKTEGP; also: biotin label, position not given here)
- chemical shift changes in 1H,15N HSQC spectra of TTD (in words) [1]: most significant changes in the K382me2-binding cage
- anti-p53K382me2 antibody reactivity, fold weaker than with p53K381acK382me2 peptide [2]: 16 fold

- GST-TTD binding in peptide microarray (in words) [3]: recognizes
Compound: p53K382me2K386ac: biotinylated p53 CTD peptide with K382me2 and K386ac (SSHLKSKKGQSTSRHKK(Me2)LMFK(Ac)TEGP; also: biotin label, position not given here)

- GST-TTD binding in peptide microarray (in words) [3]: more weakly
Compound: p53K370me2: p53 CTD peptide dimethylated at K370 (SSHLK(Me2)SKKGQSTSRHKKLMFKTEGP; also: biotin label, position not given here)

Compound: CC(/C=C/C(=O)NO)=C\[C@@H](C)C(=O)c1ccc(N(C)C)cc1 [TSA]
- p53K382me2 level under basal conditions (in words) ([4]; basal, with TSA 400 nM, 1 h): little p53K382me2 was present

Compound: COc1cccc2c1C(=O)c1c(O)c3c(c(O)c1C2=O)C[C@@](O)(C(=O)CO)C[C@@H]3O[C@H]1C[C@H](N)[C@H](O)[C@H](C)O1 [doxorubicin]
- p300/CBP at p53 target regions (in words) [5]: enrichment of p300/CBP
- p53K382me2 level in immunoprecipitated p53 (in words) ([4]; doxorubicin 4 h (5 µg/mL in legend, 0.5 µg/mL in method)): increased substantially

- GST-TTD binding in peptide microarray (in words) [3]: more weakly
Compound: p53K372me2: p53 CTD peptide dimethylated at K372 (SSHLKSK(Me2)KGQSTSRHKKLMFKTEGP; also: biotin label, position not given here)
